A selection: hits, their analogues and other compounds. The true share with any hit is near 2.5%.
Insulin prom inh: TRM-6 insulin promoter activity inhibition. TRM-6 cells (human fetal islet line), insulin promoter-eGFP reporter, imaging; reporter expression induced with tamoxifen. actives 0.9% (n = 130,000). inhibition, % at 2 µM;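 active = inhibition above the mean plus 3 SD, with well images judged a real hit on visual review, cut at about 60% in these data, passing the limit was not always enough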
NPY Y2 blocker: NPY-Y2 (human) receptor antagonism. P49146. NPY-Y2 expressing cells, antagonist mode. inhibition, % at 2.7 µM. actives 0.99% (n = 140,000);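 also: 0% = vehicle with agonist challenge and 100% = reference antagonist with challenge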
Target sequence (P49146 whole entry, looked up): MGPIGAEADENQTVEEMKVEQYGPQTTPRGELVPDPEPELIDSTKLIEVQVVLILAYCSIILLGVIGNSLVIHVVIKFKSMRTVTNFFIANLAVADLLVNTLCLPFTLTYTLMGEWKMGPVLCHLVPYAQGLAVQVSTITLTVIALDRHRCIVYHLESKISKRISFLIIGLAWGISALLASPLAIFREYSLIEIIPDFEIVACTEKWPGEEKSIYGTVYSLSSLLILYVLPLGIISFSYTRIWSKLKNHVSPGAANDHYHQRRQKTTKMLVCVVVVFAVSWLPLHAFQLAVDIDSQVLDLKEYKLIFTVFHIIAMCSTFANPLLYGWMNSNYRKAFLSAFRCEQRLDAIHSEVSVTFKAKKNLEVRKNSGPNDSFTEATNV
NPY-Y1 antag: antagonists of human neuropeptide Y receptor Y1; actives 1% (n = 200,000); HEK293-CNG Y1 cells, membrane potential fluorescence; NPY at EC95, then isoproterenol; AID 1040; inhibition, % at 3.6 µM; P25929;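 active = inhibition above the campaign mean inhibition of all tested compounds plus 3 SD, cut at about 20% in these data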;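 also: 0% = DMSO wells given NPY plus isoproterenol and 100% = isoproterenol alone without NPY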
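Test system: HEK293 cells co-expressing NPY Y1 receptor and cyclic-nucleotide gated channel; Also added: NPY (25 nM), isoproterenol (1 µM), Ro 20-1724 (25 µM); Compound dosing: one concentration, 3.6 µM, in 0.4% DMSO; Timing: dye 3 h, compound 60 min room temperature, stimulation 45 min; Technique: Membrane-potential fluorescent dye readout.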
NPY-Y1 PAM-ag: human NPY-Y1 potentiation or agonism, primary screen | P25929 | NPY-Y1 expressing cells, potentiator/agonist activation | activation, % at 3.6 µM | actives 0.37% (n = 220,000) | AID 1304; in the data active = activation above about 33%, passing the limit was not always enough;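 also: cells stimulated with NPY at EC10 then isoproterenol at EC100; 0% = low agonist plus stimulus and 100% = saturating agonist plus stimulus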
NPY2 pot ag: potentiators or agonists of human neuropeptide Y receptor Y2. P49146. cells expressing NPY-Y2, potentiator/agonist read-out. activation, % at 3.6 µM. actives 0.45% (n = 220,000). AID 1359; in the data active = activation above about 27%;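 also: cells stimulated with NPY near EC25 plus isoproterenol at EC100; 0% = vehicle plus submaximal agonist and 100% = vehicle plus saturating agonist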
Ins promoter up: MIN6 insulin promoter up-regulation; MIN6 insulin promoter-GFP reporter, high-content imaging; hits give high values; z-score at 5 µM; actives 0.3% (n = 190,000);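 active = z-score above 3 at 5 µM with at least 500 cells counted in the well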
NPY-Y1 ant conf: confirmation of human neuropeptide Y receptor Y1 antagonists | inhibition, % at 3.6 µM | AID 1254 | HEK293-CNG NPY-Y1, membrane potential fluorescence, cAMP; NPY challenge against isoproterenol-raised cAMP | shares compounds with NPY-Y1 antag | actives 21% (n = 1,200); in the data active = inhibition above about 20%;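 also: 0% = vehicle with agonist plus stimulus and 100% = stimulus alone without agonist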
NPY-Y2 antag ct: antagonizes human NPY-Y2, counter-screen to NPY-Y1 antagonists | shares compounds with NPY-Y1 antag | HEK293 NPY-Y2 CNG membrane potential fluorescence, antagonism; cells given NPY, then isoproterenol | inhibition, % at 3.6 µM | actives 28% (n = 1,200) | AID 1255;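 also: 0% = DMSO with agonist challenge and 100% = reference antagonist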
Active calls of the source: *; u = inconclusive; x = not tested or not shown; ! = not active in a repeat. Rule as the data show it, unless noted: active = inhibition above about 17%; inactive = the rest.

SMILES	Insulin prom inh	NPY Y2 blocker	NPY-Y1 antag	NPY-Y1 PAM-ag	NPY2 pot ag	Ins promoter up	NPY-Y1 ant conf	NPY-Y2 antag ct
Cc1ccccc1N1CCN(c2ncnc3c2cnn3Cc2ccc(Cl)cc2)CC1	-15.4	6.6	29.3*	-37.0	-8.3	-0.08	10.0	17.3*
COc1ccccc1NC(=O)CSc1nc(N)c(-c2ccccc2)c(=O)[nH]1	x	x	73.6*	-6.2	-45.2	0.04	54.7*	67.6*
C/C(=N\N1CCN(C)CC1)c1ccc(Cl)c(Cl)c1	x	x	3.2	-13.7	-10.2	-0.54	x	x
CN(C)CCC1Sc2ccccc2Oc2ccccc21 (configuration not stated)	-45.0	5.6	26.8*	-40.9	-18.0	-1.22	4.0	5.4
CCSc1nc(C2CC2)cc(-c2cccs2)c1C#N	23.3	3.4	21.8*	-17.6	-17.1	x	6.9	7.8
CCN1CCN(c2nc(-c3ccccc3)nc3ccccc23)CC1	24.2	5.1	21.1*	-36.4	0.7	0.03	9.9	5.8
CC(C)C(=O)N1CCN(c2ccccc2NC(=O)c2ccc(C#N)cc2F)CC1	-42.9	x	41.7*	-15.4	-14.0	-0.66	19.5	12.4
N=C(N)c1ccc(OCCCCCOc2ccc(C(=N)N)cc2)cc1	31.8	-0.2	-4.7	-4.7	5.5	x	x	x
COc1ccc2c(c1OC)C(=O)N(c1ccc(C)cc1)C2=O	-105.3	x	-2.7	13.4	6.5	-0.31	x	x
Cc1c(C(=O)OCC(C)C)[nH]c2c1C(=O)CC(c1cccs1)C2 (configuration not stated)	-100.0	8.1	30.0*	-2.8	-23.3	-0.45	6.1	23.7*
CCN(CC(O)COCc1ccc(Cl)cc1)C1CCCCC1 (configuration not stated)	-64.3	x	5.9	-1.1	-4.7	-0.65	x	x
O=C(CSc1nnc(COc2ccccc2)o1)N1CCN(c2ccccc2)CC1	-55.7	2.0	4.3	-2.0	0.4	-0.09	x	x
CCOc1cc(CNCCCN2CCOCC2)cc(Br)c1OCC(=O)Nc1cccc(C(F)(F)F)c1	x	12.3	27.1*	-43.4	-29.3	-1.61	17.1	23.6*
O=C1CCc2cc(OCCCCc3nnnn3C3CCCCC3)ccc2N1	40.9	6.8	42.8*!	-69.7	-20.9	-0.54	26.5*	45.9*
O=C1NCCN(C(=O)CCc2nnc(-c3ccsc3)o2)C1c1ccc(F)cc1 (configuration not stated)	x	x	-3.8	-14.7	-2.6	1.21	x	x
N#C/C(=C\c1ccncc1)c1nc2ccccc2o1	x	x	x	7.6	-30.7	-0.32	x	x
Cc1nc2c(-c3ccc(F)cc3)c(C)nn2c(C)c1CCC(=O)N1CCC(Cc2ccccc2)CC1	x	11.6	13.1	-14.1	-6.7	1.09	x	x
CC(C)COc1ccc(Br)cc1CNC(C)(C)C	x	x	27.8*	1.4	25.7	-0.45	19.9	9.8
CCC(C)n1c(SCC(=O)NCc2ccco2)nnc1-c1cccc(S(=O)(=O)N2CCOCC2)c1 (configuration not stated)	21.7	-0.6	4.7	6.2	-10.3	0.17	x	x
COc1ccc(/C=N/OC(=O)Nc2ccccc2OC)cc1	8.1	x	21.9*	-17.3	-15.5	0.66	5.7	11.9
CC(=O)NC1(C(F)(F)F)NC(=O)N(c2ccc(F)cc2)C1=O (configuration not stated)	x	x	0.3	-7.6	-9.9	0.33	x	x
CN(Cc1nc2ccccc2n1C)S(C)(=O)=O	-22.7	3.0	-4.8	-3.5	-19.9	x	x	x
Cc1ccc(Cc2cnc(N3C(=N)SC(C)C3=O)s2)cc1 (configuration not stated)	x	x	25.6*	-26.2	-35.0	1.05	11.6	11.7
CCOC(=O)CC(=O)CSc1n[nH]c(=O)[nH]c1=O	x	x	x	2.4	4.6	-0.12	x	x
O=C(c1cc(-c2cccs2)on1)N1CCN(c2ccc(F)cc2)CC1	3.0	8.7	8.9	-4.1	6.4	-0.15	x	x
SMILES	Insulin prom inh	NPY Y2 blocker	NPY-Y1 antag	NPY-Y1 PAM-ag	NPY2 pot ag	Ins promoter up	NPY-Y1 ant conf	NPY-Y2 antag ct
COCC(=O)n1nc(-c2ccccc2)nc1NCc1ccc(N(C)C)cc1	x	x	0.9	8.0	18.5	0.38	x	x
COc1ccccc1NC(=O)/C=C/c1ccc2c(c1)OCO2	x	x	15.4	-9.4	-25.5	0.25	x	x
Cc1n[nH]c(C)c1CS(=O)(=O)c1ccccc1	-118.2	x	-0.1	-1.6	-5.0	-0.47	x	x
CCOC(=O)CC(NC(=O)C(CC)c1ccccc1)c1ccccc1Cl (configuration not stated)	-18.9	13.3	25.0*	-3.7	-3.4	0.16	17.3	5.6
COc1cc(C)c(C)cc1S(=O)(=O)N1CCN(Cc2ccc3c(c2)OCO3)CC1	-57.1	10.6	24.1*	-43.2	-22.8	0.82	12.9	11.3
CCn1c2ccccc2c2cc(NC(=O)c3cc(OC)c(OC)c(OC)c3)ccc21	32.1	0.7	34.6*	-23.1	-18.7	u	2.5	16.4
COc1ccc(-c2cc(C(=O)OCC(=O)NC(C)C)c3ccccc3n2)cc1	x	x	-0.8	-17.4	-13.2	0.31	x	x
CCCOc1ccc(-c2nc(OC)c3ccccc3n2)cc1	-14.3	2.8	20.4*	-37.2	3.1	0.48	11.6	18.1*
CCn1c(O)c(/C=C/C=C/C=Nc2ccccc2)sc1=S	-61.1	x	-3.4	15.7	-15.7	0.09	x	x
CCOc1ccc(S(=O)(=O)Nc2cc(OC)ccc2OC)cc1	-48.8	8.4	27.4*	-25.4	-16.0	-2.58	4.1	16.5
C=CCOc1c(CCC)cc(CCC)cc1C(N)=O	x	x	x	19.4	28.3	-0.42	x	x
CC(C)Nc1nc(NC(C)C)nc(SCCOC(=O)Nc2ccc(Cl)cc2Cl)n1	50.0	10.1	21.4*	-43.6	-9.7	-0.31	13.1	11.5
CCOC(=O)c1c(NC(=O)C(F)(OC)C(F)(F)F)sc(C(=O)N2CCCCC2)c1C (configuration not stated)	x	2.0	21.9*	-14.8	8.8	-1.01	9.3	4.4
O=C(C1CCN(Cc2ccc(OCc3ccccc3)cc2)CC1)N1CCCC1	x	6.8	8.0	-12.3	6.0	-0.34	x	x
CC1(C)CC(=O)C(C(=O)Cc2ccccc2[N+](=O)[O-])C(=O)C1	-83.9	1.8	5.7	5.2	0.1	0.19	x	x
CCCCN(C)C(=O)Cc1c(OC)ccc2cc(Br)ccc12	-38.5	14.0	21.1*	-16.2	6.0	-0.13	16.3	7.6

Bioassay records from PubChem.
